What was measured:
Format in all cases: functional
[1] = Growth inhibition of human MDA-MB-81 cells after 48 hrs by SRB assay
UO-31 [2] = assay: Cytotoxicity against human UO31 cells assessed as cell growth at 10^-7 M after 48 hrs by SRB assay; details: UO-31, 48 h, read-out: Activity
HOP-62 = assay: Growth inhibition of human HOP62 cells after 48 hrs by SRB assay; details: HOP-62, 48 h
Summary of the method: (§1)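 Adherent NCI-60 lines grown in RPMI 1640 with 5% FBS, seeded at 5000–40,000 cells/well, and preincubated 24 h at 37 °C, 5% CO2. Compound, stocked in DMSO, given either once at 10^-5 M or at five 10-fold dilutions for 48 h. Cells fixed with cold TCA (final 10%), stained with 0.4% SRB, and read at 515 nm. GI50 taken as 50% reduction in net protein increase versus time-zero and control plates.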

A549 = assay: Cytotoxicity against human A549 cells assessed as cell growth at 10^-5 M after 48 hrs by SRB assay; details: A549, 48 h, read-out: Activity
Summary of the method: (§2)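 NCI-60 screen: lines kept in RPMI 1640 with 5% FBS, seeded at 5000–40,000 cells/well by doubling time, preincubated 24 h at 37 °C in 5% CO2. Time-zero plates TCA-fixed at drug addition. DMSO stocks diluted in medium, 48 h exposure. Fixation in cold TCA (final 10% adherent, 16% suspension), 0.4% SRB stain, solubilised in 10 mM Tris base, A515. Percent growth computed against control and time-zero.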

UACC-62 [3] = assay: Cytotoxicity against human UACC62 cells assessed as cell growth at 10^-8 M after 48 hrs by SRB assay; details: UACC-62, 48 h, read-out: Activity
UO-31 [4] = assay: Cytotoxicity against human UO31 cells assessed as cell growth at 10^-8 M after 48 hrs by SRB assay; details: UO-31, 48 h, read-out: Activity
NCI-H522 = assay: Cytotoxicity against human NCI-H522 cells assessed as cell growth at 10^-5 M after 48 hrs by SRB assay; details: NCI-H522, 48 h, read-out: Activity
MDA-MB-231 = assay: Cytotoxicity against human MDA-MB-231 cells assessed as cell growth at 10^-7 M after 48 hrs by SRB assay; details: MDA-MB-231, 48 h, read-out: Activity
[5] = Cytotoxicity against human NCI-ADR-RES cells assessed as cell growth at 10^-6 M after 48 hrs by SRB assay; details: read-out: Activity
SW-620 [6] = assay: Cytotoxicity against human SW620 cells assessed as cell growth at 10^-6 M after 48 hrs by SRB assay; details: SW-620, 48 h, read-out: Activity
UACC-62 [7] = assay: Cytotoxicity against human UACC62 cells assessed as cell growth at 10^-7 M after 48 hrs by SRB assay; details: UACC-62, 48 h, read-out: Activity
KM12 = assay: Cytotoxicity against human KM12 cells assessed as cell growth at 10^-7 M after 48 hrs by SRB assay; details: KM12, 48 h, read-out: Activity
HOP-92 = assay: Cytotoxicity against human HOP92 cells assessed as cell growth at 10^-4 M after 48 hrs by SRB assay; details: HOP-92, 48 h, read-out: Activity
Summary of the method: (§3)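 NCI-60 five-dose screen. Cells were grown in RPMI 1640 with 5% FBS and seeded at 5000–40,000 cells/well according to doubling time. They were pre-incubated 24 h at 37 °C in 5% CO₂, and time-zero (Tz) plates were TCA-fixed at drug addition. Five 10-fold dilutions of DMSO stock were applied for 48 h. Read-out was SRB staining, 515 nm absorbance, with percent growth calculated versus Tz and untreated control.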

SW-620 [8] = assay: Cytotoxicity against human SW620 cells assessed as cell growth at 10^-4 M after 48 hrs by SRB assay; details: SW-620, 48 h, read-out: Activity
DU-145 = assay: Growth inhibition of human DU145 cells after 48 hrs by SRB assay; details: DU-145, 48 h
Summary of the method: (§4)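 Same 48 h NCI-60 five-dose SRB protocol. Adherent lines were fixed with cold TCA at 10% final; suspension lines such as CCRF-CEM were fixed with 16% final TCA. Stain was 0.4% SRB in 1% acetic acid for 10 min, solubilized in 10 mM Tris base and read at 515 nm. GI50 came from log concentration–growth curves, solving [(Ti−Tz)/(C−Tz)]×100 = 50.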

HCT-15 = assay: Cytotoxicity against human HCT15 cells assessed as cell growth at 10^-5 M after 48 hrs by SRB assay; details: HCT-15, 48 h, read-out: Activity; summary of the method: as §3
BT-549 = assay: Growth inhibition of human BT549 cells after 48 hrs by SRB assay; details: BT-549, 48 h; for CC50: read-out: LC50 (the source's name); summary of the method: as §4
MDA-MB-468 = assay: Cytotoxicity against human MDA-MB-468 cells assessed as cell growth at 10^-8 M after 48 hrs by SRB assay; details: MDA-MB-468, 48 h, read-out: Activity
OVCAR-3 = assay: Growth inhibition of human OVCAR3 cells after 48 hrs by SRB assay; details: OVCAR-3, 48 h; summary of the method: as §1
HCC 2998 = assay: Growth inhibition of human HCC2998 cells after 48 hrs by SRB assay; details: HCC 2998, 48 h; summary of the method: as §1
U-251 = assay: Cytotoxicity against human U251 cells assessed as cell growth at 10^-5 M after 48 hrs by SRB assay; details: U-251, 48 h, read-out: Activity
[9] = Cytotoxicity against human NCI-ADR-RES cells assessed as cell growth at 10^-5 M after 48 hrs by SRB assay; details: read-out: Activity
SF-295 = assay: Cytotoxicity against human SF295 cells assessed as cell growth at 10^-7 M after 48 hrs by SRB assay; details: SF-295, 48 h, read-out: Activity
MOLT-4 = assay: Cytotoxicity against human MOLT4 cells assessed as cell growth at 10^-6 M after 48 hrs by SRB assay; details: MOLT-4, 48 h, read-out: Activity
HL-60 = assay: Cytotoxicity against human HL60 cells assessed as cell growth at 10^-6 M after 48 hrs by SRB assay; details: HL-60, 48 h, read-out: Activity; summary of the method: as §3
SNB-75 = assay: Cytotoxicity against human SNB75 cells assessed as cell growth at 10^-6 M after 48 hrs by SRB assay; details: SNB-75, 48 h, read-out: Activity
CCRF-CEM = assay: Cytotoxicity against human CCRF-CEM cells assessed as cell growth at 10^-6 M after 48 hrs by SRB assay; details: read-out: Activity; summary of the method: as §2
SF-539 = assay: Cytotoxicity against human SF539 cells assessed as cell growth at 10^-8 M after 48 hrs by SRB assay; details: SF-539, 48 h, read-out: Activity
SF-268 = assay: Cytotoxicity against human SF268 cells assessed as cell growth at 10^-6 M after 48 hrs by SRB assay; details: SF-268, 48 h, read-out: Activity

Row | Compound | GI50 [1] [µM] | growth at 0.1 µM (UO-31 [2]) [%] | GI50 (HOP-62) [µM] | LC50 (concentration killing 50% of cells) (HOP-62) [µM] | TGI (HOP-62) [µM] | growth at 10 µM (A549) [%] | growth at 0.01 µM (UACC-62 [3]) [%] | growth at 0.01 µM (UO-31 [4]) [%] | growth at 10 µM (NCI-H522) [%] | growth at 0.1 µM (MDA-MB-231) [%] | growth at 1 µM [5] [%] | growth at 1 µM (SW-620 [6]) [%] | growth at 0.1 µM (UACC-62 [7]) [%] | growth at 0.1 µM (KM12) [%] | growth at 100 µM (HOP-92) [%] | growth at 100 µM (SW-620 [8]) [%] | GI50 (DU-145) [µM] | LC50 (lethal concentration 50) (DU-145) [µM] | TGI (DU-145) [µM] | growth at 10 µM (HCT-15) [%] | also measured
1 | COc1ccc(-c2nn3cc(-c4ccc(O)cc4O)nc3s2)cc1 | 1.37 | 83 | 1.88 | > 100 | 5.17 | 2 | 98 | 84 | 1 | 99 | 81 | 86 | 95 | 96 | -21 | 6 | 4.37 | > 100 | > 100 | 32 | GI50 (BT-549): 2.36 µM; TGI (BT-549): 28.1 µM; CC50 (BT-549): > 100 µM; growth at 0.01 µM (MDA-MB-468): 96%; GI50 (OVCAR-3): 2.54 µM; LC50 (concentration causing 50% net cell kill) (OVCAR-3): > 100 µM; TGI (OVCAR-3): 8.48 µM; GI50 (HCC 2998): 4.37 µM; LC50 (concentration causing 50% net cell kill) (HCC 2998): > 100 µM; TGI (HCC 2998): 84.4 µM; growth at 10 µM (U-251): -41%; growth at 10 µM [9]: 15%; growth at 0.1 µM (SF-295): 90%; growth at 1 µM (MOLT-4): 78%; growth at 1 µM (HL-60): 74%; growth at 1 µM (SNB-75): 33%; growth at 1 µM (CCRF-CEM): 74%; growth at 0.01 µM (SF-539): 105%; growth at 1 µM (SF-268): 73%
2 | COc1ccc(-c2nn3cc(-c4cccc(N)c4)nc3s2)cc1 | 1.58 | 81 | 3.12 | 87.6 | 16.6 | 36 | 93 | 86 | 13 | 81 | 85 | 86 | 90 | 100 | -52 | -5 | 6.79 | > 100 | 31.7 | 36 | GI50 (BT-549): 3.88 µM; TGI (BT-549): 30.8 µM; CC50 (BT-549): > 100 µM; growth at 0.01 µM (MDA-MB-468): 94%; GI50 (OVCAR-3): 3.4 µM; LC50 (concentration causing 50% net cell kill) (OVCAR-3): 55.2 µM; TGI (OVCAR-3): 15.9 µM; GI50 (HCC 2998): 1.08 µM; LC50 (concentration causing 50% net cell kill) (HCC 2998): > 100 µM; TGI (HCC 2998): > 100 µM; growth at 10 µM (U-251): 44%; growth at 10 µM [9]: 31%; growth at 0.1 µM (SF-295): 87%; growth at 1 µM (MOLT-4): 76%; growth at 1 µM (HL-60): 60%; growth at 1 µM (SNB-75): 52%; growth at 1 µM (CCRF-CEM): 63%; growth at 0.01 µM (SF-539): 101%; growth at 1 µM (SF-268): 88%

From ChEMBL document CHEMBL2146441, “2,6-Disubstituted imidazo[2,1-b][1,3,4]thiadiazoles: search for anticancer agents” (2012)
